In PMC4878412 (Cancer chemotherapy and pharmacology, 2015):

Legend:
[1] = test system: DDX3; conditions: ref [1]; cited from earlier work
[2] = ref [1]; cited from earlier work
[3] = In vivo retention of RK-33 in plasma, liver and lungs 48 h after administration; conditions: mice, 48 h after intraperitoneal injection of 0.80 mg free RK-33
Method in brief: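 Female athymic NCr-nu/nu mice (4–5 weeks, three animals) got free test compound 0.8 mg i.p. and were killed at 48 h. Blood was drawn intracardially into heparin tubes and spun at 8000 rpm for 5 min. Liver and lungs were weighed and homogenised in 3 volumes cold PBS. Plasma or homogenate (0.1 mL) was extracted with 1 mL chloroform/isopropanol (1:1), shaken 3 min and centrifuged.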

[4] = ref [1]; cited from earlier work; remark: listed apart in the source
[5] = free RK-33; no method in this paper, no reference given; cited from earlier work

Substance: RK-33
- Inhibition of DDX3 (in words) [1]: effectively inhibits
- Cell cycle effect (in words) [2]: induce G1 arrest
- RK-33 in liver [3]: < 1 µg/mL
- RK-33 in lungs [3]: < 1 µg/mL
- RK-33 in plasma [3]: < 1 µg/mL
- Toxicity in mice (in words) [4]: little or no toxicity
- Systemic half-life (t½) [5]: 7.3 h
